STEP inh – STEP (human) phosphatase inhibition. recombinant STEP, OMFP fluorogenic substrate, fluorescence. inhibition, % at 20 µM. 360,000 tested, 0.25% active. AID 588621;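 active = inhibition at 20 µM, scaled per plate between control wells, above about 37%, limit read from the data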
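System: STEP phosphatase, cell-free reaction; Buffer or medium: Bis-Tris pH 6.0 buffer with DTT, detergent; Incubation: 20 min at room temperature, dark; Measured by: fluorescence, 480/540 nm.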
Scp1 inh – Scp-1 (human) phosphatase inhibition; Q9GZU7; Recombinant Scp1, phosphopeptide, malachite green phosphate absorbance; inhibition, % at 20 µM; 340,000 tested, 0.88% active;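 active = inhibition above about 50% at 20 µM, limit read from the data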
Target sequence (Q9GZU7 76-261 limits assumed): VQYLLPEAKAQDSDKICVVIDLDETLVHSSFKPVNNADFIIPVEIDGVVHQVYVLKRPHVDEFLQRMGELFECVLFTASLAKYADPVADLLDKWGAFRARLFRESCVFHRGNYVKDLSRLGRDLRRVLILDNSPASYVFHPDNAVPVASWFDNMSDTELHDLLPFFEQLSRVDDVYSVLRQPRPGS
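Incubation: 45 min enzyme reaction at room temperature / System: truncated SCP-1 phosphatase (76-261aa) / Reagent: Phospho 17-mer peptide substrate / Buffer or medium: Acidic Tris acetate buffer with magnesium and detergent / Signal: absorbance at 630 nm / Doses: one concentration, 20 µM, with 1.0% DMSO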
LMPTP block – LMPTP (human) inhibition; recombinant LMPTP-A, OMFP fluorogenic substrate, fluorescence intensity; P24666; inhibition, % at 20 µM; 360,000 tested, 0.22% active;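 active = compounds that cut the enzyme signal by at least half of the control window in the single-dose screen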
Target sequence (P24666 whole entry, looked up): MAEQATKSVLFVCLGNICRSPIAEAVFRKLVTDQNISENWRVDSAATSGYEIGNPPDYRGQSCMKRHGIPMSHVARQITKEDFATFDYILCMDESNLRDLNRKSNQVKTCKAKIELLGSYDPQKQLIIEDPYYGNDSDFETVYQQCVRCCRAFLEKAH
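Test system: LMPTP-A phosphatase enzyme; input: 0.625 nM LMPTP-A final; reagent: OMFP substrate, 400 µM final; compound dosing: 20 µM single dose, 3% DMSO; incubation: 50 min dark incubation at room temperature; measured by: endpoint fluorescence intensity from OMFP dephosphorylation; measure: % inhibition relative to no-enzyme and uninhibited control wells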
SUMO1-SIM PPI – alters human SUMO1 binding to SIM partners. inhibition, % at 20 µM. P63165. AID 602429. SUMO1 binding to a labelled peptide, TR-FRET, 1 h. 360,000 tested, 0.33% active; in the data active = inhibition above about 37%
Target sequence (P63165 whole entry, looked up): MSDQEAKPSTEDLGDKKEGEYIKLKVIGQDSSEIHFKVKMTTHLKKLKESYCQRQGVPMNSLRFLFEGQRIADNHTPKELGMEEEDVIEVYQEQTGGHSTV
DNMT1 inh – blocks human DNA methyltransferase DNMT1; AID 588458; inhibition (reported as % activation of signal), % at 10 µM; DNMT1 molecular beacon, Hinp1I cleavage, fluorescence; 360,000 tested, 0.83% active; in the data active = inhibition above about 50%
CFTR F508del cor – CFTR F508del correction in bronchial cells. CFBE cells, YFP halide quenching; stimulated with forskolin plus potentiator P3; % fluorescence drop versus neutral controls. activity (quench increase), % at 7.58 µM. 350,000 tested, 0.36% active. AID 720511;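 active = mean added fluorescence quench of at least 8% versus neutral control, with both replicates also reaching 8%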;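 note: cells transiently co-express mutant CFTR-F508del with the halide-sensitive YFP; corrector assay measuring rescue of mutant channel to the surface after 24 h compound exposure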
Scp1 confirm – Scp-1 (human) inhibition, single-dose confirmed. inhibition, % at 20 µM. 2,500 tested, 61% active. AID 540281. shares compounds with Scp1 inh. recombinant SCP-1 catalytic domain, phosphate release, malachite green absorbance
MG interference – interferes with malachite green readout, flagging false Scp-1 hits; Colorimetric interference counterscreen, malachite green absorbance 630 nm; apparent inhibition (interference), % at 20 µM; 2,500 tested, under 10 active; shares compounds with Scp1 inh;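 note: compounds added after enzyme reaction finished so only phosphate colour detection is probed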
Scp-1 Tm shift – validation of human Scp-1 inhibitors by thermal shift binding. shares compounds with Scp1 inh. Recombinant SCP1, Sypro Orange thermal shift Tm. thermal shift relative to vanadate control, % at 40 µM. 1,500 tested, 25% active;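 active = substances whose mean melting-temperature shift, as a percentage of the reference inhibitor's shift, reaches about 5.3%, limit read from the data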
DNMT1 interf DR – beacon fluorescence artifact, dose response counter-screen. shares compounds with DNMT1 inh. molecular beacon fluorescence, spectral interference counter-screen. IC50, µM. 200 tested, under 10 active. AID 602382; call rule not given here
DNMT1 confirm – confirmation of human DNMT1 inhibitors; shares compounds with DNMT1 inh; DNMT1 molecular beacon HinP1I cleavage, fluorescence; inhibition, % at 10 µM; 2,300 tested, 8% active; AID 602385;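 active = average inhibition of at least 30% in the single-concentration confirmation test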
Beacon interf – shows spectral interference in the DNMT1 beacon assay; AID 602387; DNMT1 molecular beacon spectral interference counterscreen, fluorescence 485/520; 2,300 tested, 1% active; shares compounds with DNMT1 inh; activation (fluorescence interference), % at 10 µM;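 active = activation of at least 30% at 10 µM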;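 note: DNMT1 catalytic domain with a HinP1I cleavage step and a FAM/dabcyl DNA beacon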
Hits are given with their value; 0 = inactive; - = no result shown. This is a sample that favours compounds with a hit; in the whole collection about 1.6% have one here.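 Rule for the calls, unless noted: active = inhibition of at least 30% at 20 µM; inactive = the rest.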

SMILES | STEP inh | Scp1 inh | LMPTP block | SUMO1-SIM PPI | DNMT1 inh | CFTR F508del cor | Scp1 confirm | MG interference | Scp-1 Tm shift | DNMT1 confirm | Beacon interf | others
O=C(C[C@H]1C[C@H]2c3cc(NC(=O)Nc4ccc(F)cc4)ccc3O[C@H]2[C@H](CO)O1)NC1CCCC1 | - | - | - | - | - | 0 | - | - | - | - | -
O=C(Nc1ccc(S(=O)(=O)Nc2nccs2)cc1)c1nn(-c2ccc(F)cc2)ccc1=O | 0 | 93 | 56 | 0 | 59 | 0 | 59 | 0 | 0 | 0 | 0
N#Cc1c(/N=C/c2ccc(-c3ccccc3C(=O)O)o2)sc2c1CCCC2 | 0 | 57 | 0 | 0 | 52 | 0 | 43 | 0 | 8.0 | 0 | 0
O=C(CN1CCOCC1)N[C@H]1CC[C@H](CCn2cc(C3CCCCC3)nn2)O[C@H]1CO | - | - | - | - | - | 0 | - | - | - | - | -
O=C(C[C@@H]1CC[C@@H](NC(=O)C2CC2)[C@H](CO)O1)Nc1nccs1 | - | - | - | - | - | 0 | - | - | - | - | -
O=C(O)c1cccc(-n2cccc2/C=N/O)c1 | 0 | 76.6 | 0 | 0 | 105.4 | - | 64.8 | 0 | 0 | 0 | 0
Cc1cc(/C=C(/C#N)c2nc3ccccc3[nH]2)c(C)n1-c1cc(C(=O)O)cc(C(=O)O)c1 | 0 | 59 | 0 | 0 | 77 | 0 | 53 | 0 | 0 | 0 | 0
Cc1ccc(NC(=O)CN2C(=O)N/C(=C/c3cc(C)n(-c4cccc(C(=O)O)c4)c3C)C2=O)cc1 | 0 | 59.1 | 0 | 0 | 83.8 | 0 | 66.4 | 0 | 6.9 | 0 | 0
CCC(=O)Nc1ccc2c(c1)C(=O)N(C)[C@H]1CC[C@H](CC(=O)N3CCCCC3)O[C@@H]1CO2 | - | - | - | - | - | 0 | - | - | - | - | -
Cc1ccc(CN2C(=O)N/C(=C\c3cccn3-c3cccc(C(=O)O)c3)C2=O)cc1 | 0 | 64.1 | 0 | 0 | 90.7 | 0 | 57.2 | 0 | 0 | 0 | 0
CCOC(=O)c1cc(C(=O)c2cc(Cl)ccc2O)coc1=N | 0 | 0 | 0 | 0 | 0 | 0 | - | - | - | - | -
CN(C)C(=O)[C@H]1[C@H](CO)[C@H]2Cn3c(ccc(-c4ccncc4)c3=O)[C@@H]1N2CC1CCCC1 | - | - | - | - | - | 0 | - | - | - | - | -
CCCCNC(=O)C1CCC(CNS(=O)(=O)c2cccc3nsnc23)CC1 (stereo not drawn) | 0 | 0 | 0 | 0 | 0 | 0 | - | - | - | - | -
COCCNC(=O)C[C@@H]1C[C@H]2c3cc(NC(=O)CC4CC4)ccc3O[C@H]2[C@H](CO)O1 | - | - | - | - | - | 0 | - | - | - | - | -
COc1cc(NC(=O)c2noc3c2CCC3)c(OC)cc1Cl | 0 | 71.9 | 0 | 0 | 101.4 | - | 69.7 | 0 | 0 | 0 | 0
O=C(Nc1cc2c(cc1Cl)OCCCO2)c1ccco1 | 0 | 0 | 0 | 0 | 0 | - | 0 | 0 | - | - | -
COc1ccc(NC(=O)N(C)C[C@@H]2OCCCC[C@@H](C)Oc3ccc(NC(=O)Nc4c(C)noc4C)cc3C(=O)N([C@H](C)CO)C[C@@H]2C)cc1 | - | - | - | - | - | 0 | - | - | - | - | -
COc1ccc(N=C2NC(=O)/C(=C\c3ccco3)S2)cc1 | 0 | 88.5 | 0 | 0 | 70.2 | 0 | 51.9 | 0 | 0 | 0 | 0
CCCC#Cc1ccc([C@@H]2[C@H]3CN(C(=O)Nc4ccc(F)cc4)CC(=O)N3[C@H]2CO)cc1 | - | - | - | - | - | 0 | - | - | - | - | -

Bioassay records (PubChem)
